Data from ChEMBL document CHEMBL4251623, “Synthesis and evaluation of 2-(3-arylureido)pyridines and 2-(3-arylureido)pyrazines as potential modulators of Aβ-induced mitochondrial dysfunction in Alzheimer's disease” (Eur J Med Chem, 2018).

Species on record: Mus musculus
Test: Inhibition of amyloid beta (1 to 42)-induced mPTP opening in mouse HT22 cells assessed as neuroprotective activity against amyloid beta (1 to 42)-induced toxicity at 5 uM measured after 24 hrs by MTT assay relative to control
Assay type: cell-based
Settings: not given
Method in brief: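 HT-22 cells (5000/well) were pretreated with compound for 10 min, then Aβ1-42 was added, both at 5 µM, for 24 h at 37 °C. Viability was read by MTT (2 h; acidic Triton/isopropanol solubilization; A570). Aβ-treated viability was set to 0 and vehicle to 100% protection; mean of duplicates.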

| SMILES | percent protection against Aβ1-42 toxicity |
| --- | --- |
| Cc1ccc(NC(=O)Nc2ncccc2OCc2cccc(Cl)c2)cc1 | 17% |
| O=C(Nc1ccccc1F)Nc1ncccc1OCc1cccc(Cl)c1 | 67% |
| O=C(Nc1cccc(F)c1)Nc1ncccc1OCc1cccc(Cl)c1 | 38% |
| O=C(Nc1ccccc1)Nc1ncccc1OCc1cccc(Cl)c1 | 31% |
| NC(=O)CN1CCCC1=O [PIRACETAM] | 29% |
| O=C(Nc1cccc(F)c1)Nc1ncccc1OCc1ccccc1Cl | 14% |
| O=C(Nc1cccc(Cl)c1)Nc1ncccc1OCc1ccccc1Cl | 21% |

System: not listed separately
Test: Cytotoxicity against mouse HT22 cells assessed as cell viability at 5 uM after 24 hrs by MTT assay relative to control
Assay type: cell-based, HT-22
Settings: read-out: Activity
Method in brief: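 HT-22 cells (5000/well) got compound at 5 µM for 24 h at 37 °C. MTT was added for 2 h, then solubilizer (10% Triton X-100 in isopropanol, 0.1 M HCl) for 1 h at room temperature. Absorbance was read at 570 nm, vehicle-subtracted, and expressed as % viability; mean of duplicates.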

| SMILES | viability at 24 h, 5 µM |
| --- | --- |
| O=C(Nc1ccc(Cl)c(Cl)c1)Nc1ncccc1OCc1ccccc1Cl | 60% |
| Cc1ccc(NC(=O)Nc2ncccc2OCc2cccc(Cl)c2)cc1 | 95% |
| O=C(Nc1ccccc1F)Nc1ncccc1OCc1cccc(Cl)c1 | 115% |
| O=C(Nc1cccc(F)c1)Nc1ncccc1OCc1cccc(Cl)c1 | 91% |
| O=C(Nc1ccccc1)Nc1ncccc1OCc1cccc(Cl)c1 | 98% |
| O=C(Nc1cccc(F)c1)Nc1ncccc1OCc1ccccc1Cl | 86% |
| O=C(Nc1cccc(Cl)c1)Nc1ncccc1OCc1ccccc1Cl | 84% |

Species on record: Mus musculus
Test: Inhibition of amyloid beta (1 to 42)-induced mPTP opening in mouse HT22 cells assessed as protection against amyloid beta (1 to 42)-induced deterioration of ATP production by measuring ATP recovery at 5 uM preincubated for 10 mins followed by amyloid beta (1 to 42) addition and measured after 7 hrs relative to control
Assay type: cell-based
Set-up: scale not given: the % may be the effect or the level left
Settings: not given
Method in brief: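 HT-22 cells (10,000/well, seeded the day before) got compound for 10 min at 37 °C, then Aβ1-42; per footnote, both were at 5 µM. After 7 h at 37 °C, cells were washed, lysed in 1% Triton X-100/TBST and protein-normalized by BCA. ATP was measured with a luciferase kit. Aβ-injured level was set to 0 and vehicle to 100% recovery; mean of duplicates.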

| SMILES | Activity |
| --- | --- |
| Cc1ccc(NC(=O)Nc2ncccc2OCc2cccc(Cl)c2)cc1 | 54% |
| O=C(Nc1ccccc1F)Nc1ncccc1OCc1cccc(Cl)c1 | 43% |
| O=C(Nc1cccc(F)c1)Nc1ncccc1OCc1cccc(Cl)c1 | 69% |
| O=C(Nc1ccccc1)Nc1ncccc1OCc1cccc(Cl)c1 | 90% |
| NC(=O)CN1CCCC1=O [PIRACETAM] | 127% |
| O=C(Nc1cccc(F)c1)Nc1ncccc1OCc1ccccc1Cl | 78% |
| O=C(Nc1cccc(Cl)c1)Nc1ncccc1OCc1ccccc1Cl | 91% |

System: HT-22
Test: Toxicity in mouse HT22 cells assessed as ATP production level at 5 uM after 7 hrs by luciferase based assay relative to control
Assay type: cell-based
Settings: ht-22, 7 h
Method in brief: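 HT-22 cells (10,000/well, seeded the day before; DMEM, 10% FBS, 37 °C, 5% CO2) were exposed to compound (5 µM per footnote) without Aβ for 7 h at 37 °C. Cells were lysed in 1% Triton X-100/TBST, equal protein (BCA) was taken, and ATP was measured with a luciferase kit. Result is % ATP production relative to vehicle; mean of duplicates.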

| SMILES | Activity |
| --- | --- |
| O=C(Nc1ccc(Cl)c(Cl)c1)Nc1ncccc1OCc1ccccc1Cl | 123% |
| Cc1ccc(NC(=O)Nc2ncccc2OCc2cccc(Cl)c2)cc1 | 108% |
| O=C(Nc1ccccc1F)Nc1ncccc1OCc1cccc(Cl)c1 | 104% |
| O=C(Nc1cccc(F)c1)Nc1ncccc1OCc1cccc(Cl)c1 | 99% |
| O=C(Nc1ccccc1)Nc1ncccc1OCc1cccc(Cl)c1 | 109% |
| NC(=O)CN1CCCC1=O [PIRACETAM] | 88% |
| O=C(Nc1cccc(F)c1)Nc1ncccc1OCc1ccccc1Cl | 106% |
| O=C(Nc1cccc(Cl)c1)Nc1ncccc1OCc1ccccc1Cl | 124% |

Species on record: Mus musculus
Test: Inhibition of amyloid beta (1 to 42)-induced mPTP opening in mouse HT22 cells assessed as reduction in mitochondrial membrane potential loss by measuring green to red fluorescence ratio at 5 uM preincubated for 10 mins followed by amyloid beta (1 to 42) addition and measured every 1 hr for 3 hrs by JC1 staining based fluorescence assay relative to control
Assay type: cell-based
Set-up: scale not given: the % may be the effect or the level left
Settings: not given
Method in brief: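 HT-22 cells (30,000/well) were seeded one day before and loaded with 7.5 µM final JC-1 in phenol red-free Opti-MEM for 1 h 15 min at 37 °C, then washed with PBS. Compound (5 µM) was added for 10 min at 37 °C, then Aβ1-42 (5 µM). Red (ex/em 530/580 nm) and green (485/530 nm) fluorescence were read hourly for 3 h. Green/red ratio was expressed versus Aβ alone (100%), as mean of duplicates.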

| SMILES | Activity |
| --- | --- |
| O=C(NCc1ccccc1)Nc1ncccc1OCc1cccc(F)c1 | 9% |
| Cc1ccc(NC(=O)Nc2ncccc2OCc2cccc(F)c2)cc1 | 22% |
| O=C(Nc1cccc(F)c1)Nc1nccnc1OCc1cccc(F)c1 | 98% |
| O=C(Nc1ccc(Cl)c(Cl)c1)Nc1ncccc1OCc1ccccc1Cl | 36% |
| O=C(Nc1ncccc1OCc1ccccc1Cl)Nc1cccc2ccccc12 | 77% |
| O=C(Nc1ccccc1F)Nc1ncccc1OCc1ccccc1Cl | 38% |
| Cc1ccc(NC(=O)Nc2ncccc2OCc2ccccc2Cl)cc1 | 22% |
| O=C(Nc1ncccc1OCc1ccc(Cl)cc1)Nc1cccc2ccccc12 | 52% |
| O=C(Nc1ccccc1F)Nc1ncccc1OCc1ccc(F)cc1 | 27% |
| O=C(Nc1ccc(Cl)c(Cl)c1)Nc1ncccc1OCc1cccc(Cl)c1 | 10% |
| O=C(Nc1ncccc1OCc1cccc(Cl)c1)Nc1cccc2ccccc12 | 106% |
| Cc1ccc(NC(=O)Nc2ncccc2OCc2ccc(Cl)cc2)cc1 | 44% |
| Cc1ccc(NC(=O)Nc2ncccc2OCc2cccc(Cl)c2)cc1 | 26% |
| O=C(Nc1cccc(Cl)c1)Nc1ncccc1OCc1cccc(Cl)c1 | 55% |
| O=C(Nc1ccccc1F)Nc1ncccc1OCc1cccc(Cl)c1 | 11% |
| O=C(Nc1cccc(F)c1)Nc1ncccc1OCc1ccc(Cl)cc1 | 15% |
| O=C(Nc1cccc(F)c1)Nc1ncccc1OCc1ccccc1 | 13% |
| O=C(Nc1ccccc1)Nc1ncccc1OCc1ccccc1Cl | 80% |
| O=C(Nc1ccccc1F)Nc1ncccc1OCc1ccc(Cl)cc1 | 27% |
| O=C(Nc1ccccc1F)Nc1ncccc1OCc1cccc(F)c1 | 23% |
| O=C(Nc1cccc(F)c1)Nc1ncccc1OCc1cccc(Cl)c1 | 13% |

| SMILES | Activity |
| --- | --- |
| O=C(Nc1ccc(C(F)(F)F)cc1)Nc1ncccc1OCc1cccc(Cl)c1 | 27% |
| O=C(Nc1cccc(Cl)c1)Nc1ncccc1OCc1ccc(Cl)cc1 | 46% |
| O=C(Nc1cccc(F)c1)Nc1nccnc1OCc1ccccc1 | 111% |
| Cc1ccc(NC(=O)Nc2nccnc2OCc2cccc(F)c2)cc1 | 96% |
| O=C(Nc1ccc(Cl)c(Cl)c1)Nc1ncccc1OCc1cccc(F)c1 | 35% |
| O=C(Nc1ccccc1F)Nc1ncccc1OCc1ccccc1 | 69% |
| O=C(Nc1ccccc1F)Nc1nccnc1OCc1ccccc1 | 123% |
| O=C(Nc1ccc(Cl)c(Cl)c1)Nc1ncccc1OCc1ccccc1 | 19% |
| O=C(Nc1cccc(F)c1)Nc1ncccc1OCc1ccc(F)cc1 | 18% |
| O=C(Nc1ccccc1)Nc1ncccc1OCc1cccc(Cl)c1 | 14% |
| O=C(Nc1ccc(C(F)(F)F)cc1)Nc1ncccc1OCc1ccc(Cl)cc1 | 91% |
| O=C(Nc1ccccc1)Nc1ncccc1OCc1cccc(F)c1 | 23% |
| O=C(Nc1cccc(F)c1)Nc1ncccc1OCc1cccc(F)c1 | 34% |
| O=C(Nc1ccc(Cl)c(Cl)c1)Nc1nccnc1OCc1cccc(F)c1 | 101% |
| O=C(Nc1cccc(F)c1)Nc1ncccc1OCc1ccccc1Cl | 32% |
| O=C(Nc1ccc(C(F)(F)F)cc1)Nc1ncccc1OCc1cccc(F)c1 | 23% |
| O=C(Nc1cccc(Cl)c1)Nc1ncccc1OCc1ccc(F)cc1 | 91% |
| O=C(Nc1cccc(Cl)c1)Nc1ncccc1OCc1ccccc1Cl | 25% |
| O=C(NCc1ccccc1)Nc1nccnc1OCc1cccc(F)c1 | 69% |
| O=C(Nc1ccc(Cl)c(Cl)c1)Nc1ncccc1OCc1ccc(Cl)cc1 | 47% |
